Source: PubChem BioAssay (several laboratories)
STAT3 inh = reduces IL-6 driven STAT3 reporter signal. U3A cells, IL-6 STAT3-luciferase reporter, luminescence; host cell line lacks STAT1. inhibition, % at 5.5 µM. actives 0.89% (n = 190,000). AID 862;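 active means inhibition above the mean inhibition across all screened compounds plus 3 SD, cut at about 44% in these data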;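 further: 0% = DMSO only wells and 100% = 100 µM nifuroxazide control wells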
STAT3 activator = increases IL-6 driven STAT3 reporter signal | activation (% of control), % at 5.6 µM | U3A cells, IL-6 STAT3-luciferase reporter, luminescence; 100% = signal with IL-6 EC80 alone | AID 871 | actives 0.91% (n = 190,000);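 active means activation above the screen-wide mean of compound activation plus 3 SD, cut at about 130% in these data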;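 further: 0% = background luminescence of wells with medium and substrate only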
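Material: STAT3-luciferase reporter U3A cells; Probe or stimulus: IL-6 (33 ng/mL); Incubation: compound pre-incubation 1 h before IL-6, then 6 h stimulation at 37 °C; Technique: luminescence from STAT3-driven luciferase reporter; Evaluation: % activation versus median of IL-6-stimulated wells; Controls: IL-6-only high control.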
b-catenin transl = beta-catenin nuclear translocation modulation; HeLa beta-catenin nuclear translocation, immunofluorescence imaging; nuclear translocation activity, % at 5 µM; actives 0.3% (n = 190,000); AID 1665;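 active means nuclear translocation activity above 50% at 5 µM, with a well cell count of 50 or more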;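 further: per-cell ratio of nuclear to cytoplasmic median beta-catenin stain intensity; plate controls were DMSO negative control for no effect and GSK-3 inhibitor IX positive control for full effect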
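test system = HeLa cells, endogenous beta-catenin | dosing = single 5 µM dose plus 0.02–20 µM confirmation series | times = compound treatment 24 h, 37°C, 5% CO2 | technique = beta-catenin immunofluorescence imaging with DAPI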
MT stabilizer = microtubule stabilization, imaging screen; HeLa tubulin immunostaining HCS, 24 h; share of cells brighter than vehicle mean+2SD; % tubulin-high responders, % at 10 µM; actives 0.83% (n = 200,000);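 active means plate Z-score above 3 for both tubulin-high and condensed-nucleus cell shares, with cell loss under 80%, at 10 µM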;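 further: anti alpha tubulin signal scored within the nucleus-defined area of each cell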
STAT1 blocker = inhibitors of IFN-gamma induced STAT1 signaling | NIH 3T3 STAT1-luciferase reporter, luminescence | inhibition, % at 5.5 µM | actives 0.35% (n = 200,000);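 active means inhibition above a set limit, the mean inhibition across all tested compounds plus 3 SD, cut at about 34% in these data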;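 further: 0% = IFN-gamma with DMSO and 100% = IFN-gamma with 300 µM nifuroxazide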
* hit, by the source's call; . = no result given. Most compounds without a hit are left out; they make up all but 2.4% or so of the library.

SMILES	STAT3 inh	STAT3 activator	b-catenin transl	MT stabilizer	STAT1 blocker
COc1cccc(C2=CC(c3cc(OC)ccc3OC)n3nnnc3N2)c1 (stereo unspecified)	3	103	-2	27*	-4
Cc1cc(C)c(C)c(S(=O)(=O)NC(C(=O)O)C(C)C)c1C (stereo unspecified)	-2	103	0	4	-9
CCCCCCNc1nc(Cl)nc(NC(C)(C)CO)n1	.	.	0	.	.
Cc1cc(=O)n2[nH]c(CCC(=O)O)nc2n1	.	.	-1	.	.
CNC(=O)CN(c1cc(OCCOC)c(Cl)cc1Cl)S(=O)(=O)c1ccc(OC)cc1	7	101	-2	16*	5
NC(=O)c1cc(NC(=O)CCCc2nc3ccccc3s2)cc(C(N)=O)c1	.	.	0	.	.
O=C(CN(CCc1ccccc1)S(=O)(=O)c1ccc(Cl)cc1)N/N=C/c1ccccc1C(=O)O	3	100	-3	10	6
Cc1cc(NC(=O)CSc2nnc3c(C)cc4c(C)ccc(C)c4n23)no1	5	101	94*	57*	20
c1ccc2c(C3=NNC(=NC4CC4)SC3)c[nH]c2c1	-11	109	.	2	-26
Cc1cc(C)cc(C(=O)NC(=S)Nc2ccc(Cc3ccncc3)cc2)c1	17	88	-2	12*	4
COc1ccc(N/C=C\C(=O)c2ccc3c(c2)OCO3)cc1	30	73	4	3	-13
Cc1nonc1C1CCCN1C(=O)c1cc(COc2ccc(F)cc2F)on1 (stereo unspecified)	-11	114	2	6	-78
Cc1cc(Oc2ccc(=O)[nH]n2)nc(Cl)n1	.	.	-2	.	.
O=c1[nH]cc(NCCNc2ncc(C(F)(F)F)cc2Cl)c(=O)[nH]1	4	107	0	4	-5
CC(/C=N/NC(=O)c1cc(-c2ccccc2)nc2ccccc12)=C\c1ccco1	-5	103	155*	7	6
Cc1ccc(C(=O)N2CCN(c3ccccc3)CC2)cc1C	2	104	2	4	4
CCOC(=O)c1cc2c(s1)-c1ccccc1CC2	-76	174*	-1	3	-34
Cn1nc(-c2ccc(Cl)cc2)nc2c(=O)n(C)c(=O)nc1-2	74*	43	-1	15*	88*
O=[N+]([O-])c1ccc(/C=C/c2ccc3ccccc3n2)cc1	78*	36	6	3	52*
COc1cc(C(=O)OCC(=O)c2c(N)n(C)c(=O)n(C)c2=O)ccc1OCCC(C)C	12	96	-1	3	-2
CCOC(=O)N/N=C/c1c(C)nn(-c2ccccc2Cl)c1Cl	-14	107	2	3	-27
O=C(CCC1CCCN(C(=O)c2ccco2)C1)NCc1ccccc1F (stereo unspecified)	18	94	-1	8	-5
CCN(CC(=O)Nc1ccccc1OC)CC(=O)Nc1ccccc1C(F)(F)F	7	98	4	18*	0
N#CC1=C(N)C(C#N)(C#N)[C@H](c2c(F)cccc2F)[C@H]2CC3(CC=C12)OCCO3	8	100	-2	26*	13
O=C(N/N=C/c1ccc[nH]1)c1ccc(COc2cccc3cccnc23)cc1	70*	42	8	8	-15
SMILES	STAT3 inh	STAT3 activator	b-catenin transl	MT stabilizer	STAT1 blocker
Cc1ccc(NC2=CC(=O)CC(c3ccccc3)C2)cc1 (stereo unspecified)	2	101	10	20*	-7
O=C(Nc1ccc(N2CCN(c3ccc(O)cc3)CC2)cc1)Oc1ccccc1	0	104	3	18*	5
Cc1cc(C2=NNC(=NC3CC3)SC2)c(C)n1-c1ccccc1	105*	12	1	5	91*
CN1CCN(C(=O)/C(=C/c2cccs2)NC(=O)c2ccco2)CC1	3	102	0	2	-7
CC(=O)N1CCN(CC(=O)Nc2c(Cl)ccc(C)c2Cl)CC1	-3	104	2	3	-8
Cn1cnnc1SC/C(O)=C(\C#N)c1nc2ccccc2[nH]1	-4	103	1	1	7
N#CC1=C(N)Oc2cc(N)ccc2C1C1CCCCC1 (stereo unspecified)	1	102	.	46*	1
Cn1c(/C=C/c2ccccc2)nc2ccccc21	89*	26	-1	3	75*
O=c1c2ccccc2nc2n1CC/C2=C\c1ccccc1[N+](=O)[O-]	-65	157*	0	4	1
O=C(CSc1nc(C2CCCCC2)n(-c2ccccc2)n1)NCC(F)(F)F	12	93	-1	2	15
COc1ccc(CN(C(C)=O)c2cccc(C)c2C)cc1	10	94	10	43*	5
CCc1nnc(NC(=O)CSc2nnc(-c3ccccc3OC)n2-c2ccc(C)cc2)s1	-28	120	2	2	-7
O=C1c2ccccc2C(=O)N1OCc1cccc(Cl)c1	16	91	-6	2	-1
Cc1cc2c3c(c1)C1(C(=O)N3C(C)(C)CC2C)C(C#N)=C(N)Oc2n[nH]c(C)c21 (stereo unspecified)	-2	103	.	17*	0
CC(C)C1=Nc2cccc3cccc(c23)N1	-10	109	.	4	3
CC(/C=N/NC(=O)c1cc(-c2ccc(C)s2)[nH]n1)=C\c1ccccc1	-6	107	1	28*	-2
Cc1ccccc1NS(=O)(=O)c1ccc(OCC(=O)NCc2ccccn2)cc1	12	94	0	2	13
CC(=O)Nc1c(N)c2ccccc2oc1=O	4	101	-1	2	-8
CCCSc1ccc2nc(NC(=O)OC)[nH]c2c1	-31	130	.	20*	-31
CSc1nc(-c2ccccc2)nn1C(=O)c1ccc(C)cc1	8	95	.	2	3
Fc1ccc(-c2nnc(NC3=NCCCCC3)o2)cc1	100*	20	-1	8	68*
COC(=O)c1ccc(Oc2cc(C)nc(-n3nc(C)cc3C)n2)cc1	-28	127	.	20*	5
CN(CC1CCCO1)S(=O)(=O)c1ccc(C(=O)Nc2nc3cc4c(cc3s2)OCO4)cc1 (stereo unspecified)	82*	37	.	9	7
COC(=O)c1c(C)oc2ccc(N(C(=O)c3ccncc3)S(=O)(=O)c3ccc4ccccc4c3)cc12	1	98	-1	27*	1
Cc1ccc(OCc2nc(-c3ccccn3)no2)c(Br)c1	83*	34	7	1	48*
CCOc1cc(C(=O)N/N=C/C(Br)=C/c2ccccc2)cc(OCC)c1OCC	-14	110	.	9.1*	3
C=C(C)COc1ccc(-c2n[nH]c(C)c2-c2ccc(Br)cc2)c(O)c1	-8	111	.	26*	3
COc1ccc(-c2cc(C(=O)N3CCN(c4ccccn4)CC3)c3ccccc3n2)cc1	-7	110	0	29*	-9
